# High-throughput results as filed in PubChem BioAssay.
# Mdm2 ligase inh – inhibitors of human Mdm2 E3 ubiquitin ligase | Q00987 | signal enhancement, % at 5 µM | AID 1230 | 210,000 tested, 0.11% active | cell-based MDM2 ubiquitination luciferase reporter, 2 h; 0 = plate control, 100 = twice control, blank-subtracted;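 active = signal enhancement of 30% or more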;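 also: luminescence tracks abundance of the self-degrading MDM2-luciferase fusion protein; higher signal means inhibition of MDM2 E3 ligase activity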
#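 Test system: mammalian cells stably expressing self-ubiquitinating, self-degrading MDM2 E3–luciferase fusion; Amount: 2000 cells in each well; Medium: DMEM; Schedule: 4 h settle plus 2 h compound, 37 °C; Technique: SteadyLite luciferase luminescence after 15 min room-temperature reagent incubation; Benchmarks: plate control and blank wells.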
# Hsp70 activator – Hsp70 transcriptional activation, primary screen; HeLa Hsp70 promoter luciferase reporter, luminescence; scaled: vehicle 0, proteasome-inhibitor control 100%; AID 1203; 200,000 tested, 0.04% active; activation, % at 10 µM;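 active = activation above the mean across all tested compounds plus 3 SD, cutoff set per campaign, cut at about 5.5% in these data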
# RBBP9 inh – inhibitors of human serine hydrolase RBBP9 | O75884 | recombinant RBBP9, FP-Rh probe fluorescence polarization | inhibition, % at 7.94 µM | 220,000 tested, 0.2% active;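 active = inhibition above the campaign mean of all tested compounds plus 3 SD, cut at about 14% in these data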
#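 Test system – recombinant human RBBP9 · Input – RBBP9 2.5 µM in dispensing solution, pre-mixing · Medium – Tris buffer pH 8.0, NaCl, Pluronic · Schedule – preincubation 30 min plus labeling 45 min at 25 °C · Measured by – fluorescence polarization · Measure – % inhibition · Controls – DMSO and no-protein wells · Replicates – one well per compound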
# Wee1 degr inh – human Wee1 degradation inhibition, primary screen | 220,000 tested, 1.2% active | P30291 | HeLa Luc-Wee1K328M stability, luciferase luminescence; 100% = proteasome inhibitor MG132 effect | reporter increase, % at 5 µM;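 active = activation above the mean of all tested compounds plus 3 SD, set per screening run, cut at about 8.8% in these data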;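 also: cells exposed to compound for 20 h before luminescence read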
# Target sequence (P30291 whole entry K328M): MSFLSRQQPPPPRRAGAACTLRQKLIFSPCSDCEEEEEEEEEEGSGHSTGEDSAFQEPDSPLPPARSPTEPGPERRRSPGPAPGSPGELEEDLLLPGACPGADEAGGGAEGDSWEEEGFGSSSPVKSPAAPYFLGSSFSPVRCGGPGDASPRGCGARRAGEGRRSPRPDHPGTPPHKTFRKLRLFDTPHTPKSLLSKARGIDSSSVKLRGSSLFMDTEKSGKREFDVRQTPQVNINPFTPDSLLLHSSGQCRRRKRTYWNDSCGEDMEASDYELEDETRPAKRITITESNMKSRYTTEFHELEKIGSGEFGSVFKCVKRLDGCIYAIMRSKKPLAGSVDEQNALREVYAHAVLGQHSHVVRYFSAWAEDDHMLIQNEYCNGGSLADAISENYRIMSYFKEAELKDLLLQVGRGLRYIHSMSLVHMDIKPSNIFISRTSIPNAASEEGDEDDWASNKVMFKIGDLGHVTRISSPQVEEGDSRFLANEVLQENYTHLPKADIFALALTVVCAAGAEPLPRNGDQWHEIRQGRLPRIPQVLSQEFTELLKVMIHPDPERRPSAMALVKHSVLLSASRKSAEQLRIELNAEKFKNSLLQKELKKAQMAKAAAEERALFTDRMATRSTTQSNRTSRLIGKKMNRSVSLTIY
# INS promoter inh – TRM-6 insulin promoter activity inhibition; TRM-6 cells, insulin promoter-eGFP reporter, imaging; reporter expression induced with tamoxifen; inhibition, % at 2 µM; 130,000 tested, 0.9% active;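 active = inhibition above the mean plus 3 SD, with well images judged a real hit on visual review, cut at about 60% in these data, passing the limit was not always enough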
# Ins promoter up – MIN6 insulin promoter up-regulation; MIN6 insulin promoter-GFP reporter, high-content imaging; hits give high values; z-score at 5 µM; 190,000 tested, 0.3% active; AID 1625;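 active = z-score above 3 at 5 µM with at least 500 cells counted in the well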
# RBBP9 confirm – human RBBP9 inhibition, confirmation. shares compounds with RBBP9 inh. recombinant RBBP9, FP-Rh probe fluorescence polarization. inhibition, % at 7.94 µM. 410 tested, 36% active;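 active = inhibition above the hit cutoff derived for the primary screen, cut at about 15% in these data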
# Numbers stand for hits; n = inactive; x = not tested or not shown. Most compounds without a hit are left out; they make up all but 2.2% or so of the library.
SMILES,Mdm2 ligase inh,Hsp70 activator,RBBP9 inh,Wee1 degr inh,INS promoter inh,Ins promoter up,RBBP9 confirm
CC1=NN(c2ccccc2)C(=O)C1C=Nc1ccc(N(C)C)cc1 (stereo not given),n,x,19.0,n,x,n,15.0
Cc1cc(C)nc(SCc2ccc(C(=O)O)o2)n1,n,n,14.7,n,x,x,n
Oc1ccc(-c2cnns2)c(O)c1,n,n,41.0,n,n,n,56.3
O=C(O)c1ccc(N/N=C/C2=Cc3ccccc3OC2)cc1,n,x,n,n,x,n,x
Cc1cc(C)cc(N(C(=O)c2csnn2)C(C(=O)NC(C)(C)C)c2cccs2)c1 (stereo not given),n,n,15.4,n,n,n,n
CC(C)C(=O)N(c1cc2sc(=O)oc2c2ccccc12)S(=O)(=O)c1cccs1,n,n,32.0,n,n,x,n
Cc1ccc(S(=O)(=O)Nc2ccccc2/C=N/c2nc3ccccc3n2C)cc1,x,n,n,n,n,n,x
CCOc1ccc(Oc2ccc(Cl)cc2N)cc1,n,n,n,n,n,n,x
Oc1ccc(NC(=S)N=Nc2c(O)[nH]c3ccccc23)cc1,n,n,16.1,n,n,n,18.6
C#CCSc1nnc(-c2cc3c(C(F)(F)F)nn(C)c3s2)n1C,n,n,n,n,n,x,x
CC(=O)NC(=S)Nc1cccc([N+](=O)[O-])c1,n,n,17.0,n,x,n,n
CC1=CC=CN2C1=NC(=O)CC2(C)C(=O)N(CC(=O)NC1CCCC1)c1cc(C)cc(C)c1 (stereo not given),n,n,n,n,x,n,x
COc1ccc(NC(=S)NNc2ccc(S(=O)(=O)Nc3ccccc3C(=O)O)cc2[N+](=O)[O-])cc1,n,x,22.2,n,x,n,14.8
O=C(OCC(=O)N1CCc2ccccc2C1)c1cccc([N+](=O)[O-])c1,n,n,n,n,x,n,x
CN=c1scc(-c2cccs2)n1/N=C/c1ccc(O)c(O)c1O,n,n,32.4,n,x,n,83.1
Cc1cc(Br)c2c(c1)/C(=C/C(=O)c1cccs1)C(=O)N2,n,n,n,n,x,n,x
CCCCOc1[nH]c2nc(-c3ccco3)n(Cc3ccco3)c(=N)c2c1C#N,n,n,18.2,n,x,n,n
Cn1ncc(Br)c1NC(=O)CSc1ccc(Cl)cc1,n,x,17.7,n,x,x,n
N#C/C(=C\c1cc([N+](=O)[O-])ccc1Cl)C(N)=O,n,n,n,n,x,n,x
O=c1cc(NCCO)c2ccccc2o1,n,n,n,n,n,n,x
O=C(Cc1ccc(Cl)cc1Cl)NCC1(N2CCOCC2)CCCCC1,n,n,n,n,x,n,x
CN=c1scc(-c2cccs2)n1/N=C/c1ccccc1O,n,n,n,n,n,n,x
COC(=O)c1ccc(-c2nc(O)c3cnccn23)cc1,n,n,n,n,n,n,x
CCOC(=O)c1cc(-c2ccc(C)cc2)n(CCC(=O)NCCCOC)c1C,n,n,15.2,n,n,n,n
COc1ccc(Cn2c(C)c(C)c(C#N)c2NC(=O)Nc2ccc(Cl)cc2)cc1,n,n,n,n,n,n,x
SMILES,Mdm2 ligase inh,Hsp70 activator,RBBP9 inh,Wee1 degr inh,INS promoter inh,Ins promoter up,RBBP9 confirm
CCNc1ccc2noc3c2c1C(=O)c1ccccc1-3,n,n,27.6,n,n,x,n
Cc1cc(C)nc(Sc2ncnc(N)c2[N+](=O)[O-])n1,n,n,n,n,x,n,x
CC1(C)OC(C)(C)/C(=C/Nc2ccc(O)cc2)C1=O,x,n,20.0,9.9,n,n,n
COc1cc(NC(=O)COC(=O)CNC(=O)c2ccc(C)cc2)c(C)cc1[N+](=O)[O-],n,n,n,n,x,n,x
O=C1CCC(=O)N1c1ccc(-c2nc3sc4c(c3c(=O)o2)CCC4)cc1,n,x,15.0,n,x,n,n
CCCCn1c(=O)c(C(=O)N/N=C/c2ccc(F)cc2)c(O)c2ccccc21,n,n,n,n,n,x,x
Cc1cc(-c2nc(C)c(-c3nnc(SCC(=O)Nc4ccc(Cl)cc4)n3C)s2)no1,n,x,n,n,x,n,x
CCc1ccc(NSc2ccccc2[N+](=O)[O-])cc1,n,n,16.5,n,n,n,n
COc1cc(/C=C/c2ccc3c(Br)cc(Br)c(O)c3n2)ccc1O,n,x,16.9,n,x,n,47.3
COC(=O)c1cc(NC(=S)N2CCN(C(=O)C3CCCO3)CC2)cc(C(=O)OC)c1 (stereo not given),n,n,20.5,n,x,n,n
Cc1cc(C(=O)N/N=C/C=C/c2ccc([N+](=O)[O-])cc2)n[nH]1,n,n,n,n,x,n,x
CCn1c(CNC(=O)Cc2ccc(OC)cc2)nnc1SCC(=O)Nc1ccc(C(=O)O)cc1,n,n,n,n,x,n,x
Oc1ccc(/C=N/NC(=S)Nc2cccnc2)c(O)c1O,x,x,41.8,n,x,n,52.5
Cc1scc(C(=O)N2CCN(c3ccc(Cl)cc3)CC2)c1C,n,n,n,n,x,n,x
NNC(=O)c1cc(-c2ccc(N)cc2)nc2ccc(Br)cc12,n,x,14.8,n,x,n,68.5
O=C(COC(=O)/C=C/c1cccs1)Nc1nc(-c2cccc(Br)c2)cs1,x,x,16.6,n,x,n,27.2
Cc1nn(C(C)C(=O)O)c(=O)c2ccccc12 (stereo not given),n,n,17.9,n,x,x,n
C=CCN=c1scc(-c2ccco2)n1/N=C/c1ccc(O)c(O)c1O,n,x,47.9,n,x,n,83.5
c1csc(C2Nc3cccc4cccc(c34)N2)c1,n,n,30.3,n,x,n,45.5
Oc1ccc(NC(=S)N=Nc2c(O)[nH]c3ccc(Br)cc23)cc1,n,n,53.0,n,n,n,22.3
O=C1c2ccccc2-c2onc3ccc(N4CCCC4)c1c23,n,n,45.9,n,n,n,15.7
CC(=O)Nc1ccc(NC(=O)COc2ccc(Br)cc2C)cc1,n,n,n,n,n,n,x
CC(C)c1cc(Nc2cccc(O)c2)cc(C(C)C)c1O,x,n,15.8,n,n,n,n
CCC1CCCCN1CCCn1c(=S)[nH]c2ccccc2c1=O (stereo not given),n,n,n,n,n,n,x
CCN1C(=O)N(C(C)=O)C2C1N(C(C)=O)C(=O)N2C(C)=O (stereo not given),n,n,n,n,x,n,x
CC(C)C1/C(=N/O)CC(c2ccccc2)NC1c1ccccc1 (stereo not given),n,x,14.8,n,x,n,n
O=C(O)CCc1ccccc1OC(=O)c1ccccc1,n,x,n,n,x,n,x
O=C(/C=C/c1ccc(S(=O)(=O)NCc2ccco2)cc1)N1CCN(c2ccccc2)CC1,n,n,n,n,n,n,x
COc1ccc(C2Nc3cccc4cccc(c34)N2)cc1,x,n,24.8,n,x,n,21.1
